≈ marks a conversion by molar mass, not a printed value. Calls of active or inactive are those of the source.
What was measured:
[1] = system: ACHN; assay: Cytotoxicity against human ACHN cells assessed as cell growth at 80 uM by sulforhodamine B assay relative to control; assay type: functional; settings: read-out: Activity
Method in brief: (§1)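 Run at NCI in the DTP 60-cell-line human tumor panel by standard procedure. Compounds were first screened at a single concentration, then tested at five tenfold-spaced concentrations. GI50 is the concentration reducing treated-cell growth to half that of untreated controls; TGI is the concentration completely halting growth.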

[2] = system: TK-10; assay: Cytotoxicity against human TK10 cells assessed as cell growth at 8 nM by sulforhodamine B assay relative to control; assay type: functional; settings: read-out: Activity
[3] = system: U-251; assay: Cytotoxicity against human U251 cells assessed as cell growth at 80 uM by sulforhodamine B assay relative to control; assay type: functional; settings: read-out: Activity
[4] = system: HCC 2998; assay: Cytotoxicity against human HCC2998 cells assessed as cell growth at 8 uM by sulforhodamine B assay relative to control; assay type: functional; settings: read-out: Activity
[5] = system: NCI-H23; assay: Cytotoxicity against human NCI-H23 cells assessed as cell growth at 8 nM by sulforhodamine B assay relative to control; assay type: functional; settings: read-out: Activity
[6] = system: Aspergillus fumigatus; assay: Antimicrobial activity against Aspergillus fumigatus ATCC 90906 by CLSI method; assay type: functional, organism-based
[7] = system: 786-0; assay: Cytotoxicity against human 786-0 cells by sulforhodamine B assay; assay type: functional; method in brief: as §1
[8] = system: T47D; assay: Cytotoxicity against human T47D cells assessed as cell growth at 8 nM by sulforhodamine B assay relative to control; assay type: functional; settings: read-out: Activity
[9] = system: SN12C; assay: Cytotoxicity against human SN12C cells assessed as cell growth at 8 nM by sulforhodamine B assay relative to control; assay type: functional; settings: read-out: Activity
[10] = system: MOLT-4; assay: Cytotoxicity against human MOLT4 cells assessed as cell growth at 80 uM by sulforhodamine B assay relative to control; assay type: functional; settings: read-out: Activity
[11] = system: MOLT-4; assay: Cytotoxicity against human MOLT4 cells by sulforhodamine B assay; assay type: functional
Method in brief: (§2)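 NCI Developmental Therapeutics Program 60-cell-line human tumor panel screen, run at NCI. A single-concentration pre-screen was followed by a five-concentration dose-response in 10-fold steps. GI50 is the concentration that reduces growth of treated cells to half that of untreated control cells. TGI is the concentration that completely halts growth.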

[12] = system: A498; assay: Cytotoxicity against human A498 cells by sulforhodamine B assay; assay type: functional; method in brief: as §1
[13] = system: SN12C; assay: Cytotoxicity against human SN12C cells assessed as cell growth at 8 uM by sulforhodamine B assay relative to control; assay type: functional; settings: read-out: Activity
[14] = system: SNB-19; assay: Cytotoxicity against human SNB19 cells assessed as cell growth at 80 nM by sulforhodamine B assay relative to control; assay type: functional; settings: read-out: Activity
[15] = system: HCT-15; assay: Cytotoxicity against human HCT15 cells assessed as cell growth at 8 uM by sulforhodamine B assay relative to control; assay type: functional; settings: read-out: Activity
[16] = system: A549; assay: Cytotoxicity against human A549 cells assessed as cell growth at 80 nM by sulforhodamine B assay relative to control; assay type: functional; settings: read-out: Activity; method in brief: as §1
[17] = system: SNB-19; assay: Cytotoxicity against human SNB19 cells assessed as cell growth at 800 nM by sulforhodamine B assay relative to control; assay type: functional; settings: read-out: Activity
[18] = system: MOLT-4; assay: Cytotoxicity against human MOLT4 cells assessed as cell growth at 8 nM by sulforhodamine B assay relative to control; assay type: functional; settings: read-out: Activity
[19] = system: MCF7; assay: Cytotoxicity against human MCF7 cells assessed as cell growth at 8 nM by sulforhodamine B assay relative to control; assay type: functional; settings: read-out: Activity
[20] = system: UO-31; assay: Cytotoxicity against human UO31 cells assessed as cell growth at 80 nM by sulforhodamine B assay relative to control; assay type: functional; settings: read-out: Activity
[21] = system: HOP-62; assay: Cytotoxicity against human HOP62 cells assessed as cell growth at 80 nM by sulforhodamine B assay relative to control; assay type: functional; settings: read-out: Activity
[22] = system: SF-268; assay: Cytotoxicity against human SF268 cells assessed as cell growth at 8 nM by sulforhodamine B assay relative to control; assay type: functional; settings: read-out: Activity
[23] = system: LOX IMVI; assay: Cytotoxicity against human LOXIMVI cells assessed as cell growth at 8 uM by sulforhodamine B assay relative to control; assay type: functional; settings: read-out: Activity
[24] = system: NCI-H322M; assay: Cytotoxicity against human NCI-H322M cells by sulforhodamine B assay; assay type: functional; method in brief: as §2
[25] = system: HL-60(TB); assay: Cytotoxicity against human HL-60(TB) cells assessed as cell growth at 800 nM by sulforhodamine B assay relative to control; assay type: functional; settings: read-out: Activity
[26] = system: UACC-257; assay: Cytotoxicity against human UACC257 cells assessed as cell growth at 8 nM by sulforhodamine B assay relative to control; assay type: functional; settings: read-out: Activity
[27] = system: LOX IMVI; assay: Cytotoxicity against human LOXIMVI cells assessed as cell growth at 800 nM by sulforhodamine B assay relative to control; assay type: functional; settings: read-out: Activity
[28] = system: TK-10; assay: Cytotoxicity against human TK10 cells assessed as cell growth at 80 uM by sulforhodamine B assay relative to control; assay type: functional; settings: read-out: Activity
[29] = system: KM12; assay: Cytotoxicity against human KM12 cells assessed as cell growth at 8 uM by sulforhodamine B assay relative to control; assay type: functional; settings: read-out: Activity
[30] = system: IGROV-1; assay: Cytotoxicity against human IGROV1 cells assessed as cell growth at 80 uM by sulforhodamine B assay relative to control; assay type: functional; settings: read-out: Activity
[31] = system: Fusarium sp.; assay: Antimicrobial activity against Fusarium sp. by CLSI method; assay type: functional, organism-based
[32] = system: SW-620; assay: Cytotoxicity against human SW620 cells assessed as cell growth at 8 uM by sulforhodamine B assay relative to control; assay type: functional; settings: read-out: Activity
[33] = system: Mus musculus; assay: Acute toxicity in athymic nude mouse assessed as mortality at 12.5 mg/kg, […]; assay type: organism-based; parameters: dose 12.5 mg/kg, route intraperitoneal; settings: in vivo, ip, 576 h
[34] = system: HL-60(TB); assay: Cytotoxicity against human HL-60(TB) cells assessed as cell growth at 80 nM by sulforhodamine B assay relative to control; assay type: functional; settings: read-out: Activity
[35] = system: NCI-H23; assay: Antitumor activity against human NCI-H23 cells xenografted in mouse assessed as tumor cell killing at 4.7 mg/kg, ip qd for 4 days by MTT assay; assay type: functional, organism-based; parameters: dose 4.7 mg/kg
Method in brief: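 Hollow-fiber assay in mice. Tumor lines were grown in RPMI-1640 with 10% FBS and 2 mM glutamine. Cells at 2 × 10^6 cells/ml were loaded into 1 mm PVDF fibers (500,000 Da cutoff), heat-sealed at 2 cm and held 24–48 h at 37 °C, 5% CO2 before implantation. Compound was given IP. Fibers were collected the day after the fourth treatment for MTT (OD 540 nm, group means). A ≥50% cut in percent net growth versus vehicle counted as positive.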

[36] = system: HOP-92; assay: Cytotoxicity against human HOP92 cells assessed as cell growth at 800 nM by sulforhodamine B assay relative to control; assay type: functional; settings: read-out: Activity
[37] = system: RXF 393; assay: Cytotoxicity against human RXF393 cells assessed as cell growth at 800 nM by sulforhodamine B assay relative to control; assay type: functional; settings: read-out: Activity
[38] = system: NCI-H23; assay: Cytotoxicity against human NCI-H23 cells assessed as cell growth at 80 nM by sulforhodamine B assay relative to control; assay type: functional; settings: read-out: Activity
[39] = system: A549; assay: Cytotoxicity against human A549 cells assessed as cell growth at 8 uM by sulforhodamine B assay relative to control; assay type: functional; settings: read-out: Activity; method in brief: as §1

**Q.** Which results are given for `C/C=C1\NC(=O)[C@H](Cc2ccccc2)NC(=O)[C@@H](C(C)C)NC(=O)[C@@H]([C@@H](C)CC)NC(=O)[C@H](NC(=O)[C@H](NC(=O)[C@H](CCCNCc2ccc(F)c(C)c2)NC(=O)[C@H]2CCCN2C(=O)[C@H](NC(=O)[C@@H](NC(=O)[C@@H](NC(=O)[C@H](NC(=O)CCCC(C)C)C(C)C)[C@@H](C)O)C(C)C)C(C)C)[C@@H](C)CC)[C@@H](C)OC(=O)[C@H](C(C)C)NC1=O`?
**A.** growth at 80 µM [1]: -100%; growth at 0.008 µM [2]: 112%; growth at 80 µM [3]: -89%; growth at 8 µM [4]: -87%; growth at 0.008 µM [5]: 102%; IC50 [6]: 3090 nM; MFC [6]: 10 µM (≈ 16 µg/mL); MIC [6]: 10 µM (≈ 16 µg/mL); GI50 [7]: 1290 nM; LC50 [7]: 4170 nM; TGI ([7]; read-out: pTGI (converted)): 2340 nM; growth at 0.008 µM [8]: 104%; growth at 0.008 µM [9]: 89%; growth at 80 µM [10]: 9%; GI50 [11]: 2140 nM; LC50 [11]: > 75900 nM; GI50 [12]: 1320 nM; LC50 [12]: 4470 nM; TGI ([12]; read-out: pTGI (converted)): 2450 nM; growth at 8 µM [13]: -81%; growth at 0.08 µM [14]: 96%; growth at 8 µM [15]: -92%; growth at 0.08 µM [16]: 98%; growth at 0.8 µM [17]: 90%; growth at 0.008 µM [18]: 103%; growth at 0.008 µM [19]: 95%; growth at 0.08 µM [20]: 106%; growth at 0.08 µM [21]: 102%; growth at 0.008 µM [22]: 97%; growth at 8 µM [23]: -85%; LC50 [24]: 457 nM; GI50 ([24]; read-out: GI50): 131 nM; TGI ([24]; read-out: TGI): 244 nM; GI50 ([24]; read-out: pGI50 (converted)): 132 nM; TGI ([24]; read-out: pTGI (converted)): 245 nM; growth at 0.8 µM [25]: 106%; growth at 0.008 µM [26]: 102%; growth at 0.8 µM [27]: 108%; growth at 80 µM [28]: -9%; growth at 8 µM [29]: -85%; growth at 80 µM [30]: -26%; Activity [31]: Active; growth at 8 µM [32]: -100%; Activity [33]: Non-toxic; growth at 0.08 µM [34]: 97%; Activity [35]: inactive; growth at 0.8 µM [36]: 92%; growth at 0.8 µM [37]: 88%; growth at 0.08 µM [38]: 100%; growth at 8 µM [39]: -64%

From ChEMBL document CHEMBL1921722, “In vitro and in vivo evaluation of select kahalalide F analogs with antitumor and antifungal activities” (Bioorg Med Chem, 2011)
